Measured values as given in PubChem BioAssay AID488769 (The Scripps Research Institute Molecular Screening Center, 2010).

Biological target: Nuclear receptor subfamily 5 group A member 2 (Homo sapiens) (UniProt O00482)
Experiment: lowering haptoglobin, SAA1, SAA4 transcripts – cell-based, quantitative PCR, fluorescence (AID 488769)
Details: Huh7 cytokine-induced target gene mRNA, TaqMan qPCR, 18 h, at 10 µM, active compounds read high
Summary of the method: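 Material: Huh7 cells, endogenous LRH-1. Benchmarks: DMSO vehicle-treated cells as reference. Evaluation: mean % inhibition of target mRNA. Timing: 18 h compound exposure, then 3 h cytokine stimulation. Detection: TaqMan qPCR of target mRNAs.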

Sequence of Nuclear receptor subfamily 5 group A member 2 (Homo sapiens) (O00482 whole entry, looked up): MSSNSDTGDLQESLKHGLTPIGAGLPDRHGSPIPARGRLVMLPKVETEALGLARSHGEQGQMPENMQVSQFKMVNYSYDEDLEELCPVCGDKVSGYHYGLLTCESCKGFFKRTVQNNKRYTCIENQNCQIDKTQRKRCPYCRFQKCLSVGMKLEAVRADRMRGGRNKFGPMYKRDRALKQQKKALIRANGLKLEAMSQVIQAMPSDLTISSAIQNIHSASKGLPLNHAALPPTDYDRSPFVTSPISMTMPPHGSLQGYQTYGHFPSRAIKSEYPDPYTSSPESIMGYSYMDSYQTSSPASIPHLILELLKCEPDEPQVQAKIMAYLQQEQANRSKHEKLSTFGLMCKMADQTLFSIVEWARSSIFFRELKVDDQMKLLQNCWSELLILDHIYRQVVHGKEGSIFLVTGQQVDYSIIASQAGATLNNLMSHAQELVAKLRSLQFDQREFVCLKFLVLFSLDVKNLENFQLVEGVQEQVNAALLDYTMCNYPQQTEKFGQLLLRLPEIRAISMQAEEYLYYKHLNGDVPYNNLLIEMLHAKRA

Row | inhibition (Haptoglobin) [%] | inhibition (SAA1) [%] | inhibition (SAA4) [%] | Compound
1 | 88 | 91 | 55 | O=c1cc(N2CCN(c3cccc(Cl)c3)CC2)[nH]c(=O)n1C1CCCCC1
2 | 86 | 93 | 55 | O=c1cc(N2CCN(c3cccc(C(F)(F)F)c3)CC2)[nH]c(=O)n1C1CCCCC1
